# Assay results reported in ChEMBL document CHEMBL4138313 (J Med Chem, 2018).
# Calls of active or inactive are those of the source. No cut-off for these calls is given here.
# How the values were obtained:
# [1] = target: T1, Poly [ADP-ribose] polymerase 1 (Homo sapiens, UniProt P09874); assay: Inhibition of PARP1 (unknown origin) at 10 uM
# Procedure, shortened: (§1)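 Run by an outside contractor using PARP or TNKS kit protocols, in duplicate, at room temperature for 1 h in histone-coated wells. The Tris·HCl pH 8.0 reaction buffer held NAD+, biotinylated NAD+, activated DNA, enzyme and compound. Streptavidin-HRP was then added for 30 min at room temperature, followed by developer reagents and a luminescence read.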
# [2] = system: MEF; assay: Cytotoxicity against mouse wild type MEF cells assessed as reduction in cell viability at 0.016 to 100 uM after 4 to 7 days by cell-titer glo assay; format: cell-based
# Procedure, shortened: (§2)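 Cells kept at 37 °C, 5% CO2, 15% O2 in RPMI 1640 with 10% FBS and 1% penicillin/streptomycin. Seeded at 1,000 cells/well and dosed 24 h later at 100–0.016 µM. Exposure lasted 4–7 days, then viability was read by CellTiter Glo luminescence. Signal was normalized to percent survival against the mean of vehicle controls. Three repeat experiments.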
# [3] = Safety index, ratio compound EC50 to olaparib EC50 for BRCA1 deficient human UWB1.289 cells; format: ADME; settings: BRCA1-deficient UWB1.289 cells, read-out: Ratio EC50
# Procedure, shortened: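 UWB1.289 cells were grown in 1:1 MEGM (bullet kit) and RPMI 1640 with 10% FBS and 1% pen/strep, at 37 °C, 5% CO2 and 15% O2. Cells were seeded at 1,000 cells/well and dosed after 24 h at 100–0.016 µM for 4–7 days. Viability was read by CellTiter-Glo luminescence and normalised to the vehicle mean.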
# [4] = system: MEF; assay: Cytotoxicity against mouse PARP2 deficient MEF cells expressing PARP1 assessed as reduction in cell viability after 4 to 7 days by cell-titer glo assay; format: cell-based
# [5] = Cytotoxicity against human OVCAR8 cells assessed as cell survival at 10 uM after 4 to 7 days by cell-titer glo assay; format: cell-based, OVCAR-8; settings: OVCAR8 cells, read-out: Activity
# [6] = Cytotoxicity against human BRCA1-restored UWB1.289 cells assessed as reduction in cell viability after 4 to 7 days by cell-titer glo assay; format: cell-based
# [7] = system: MEF; assay: Cytotoxicity against mouse PARP1 deficient MEF cells assessed as reduction in cell viability at 0.016 to 100 uM after 4 to 7 days by cell-titer glo assay; format: cell-based; procedure, shortened: as §2
# [8] = Cytotoxicity against human BRCA1-deficient UWB1.289 cells assessed as reduction in cell viability after 4 to 7 days by cell-titer glo assay; format: cell-based
# [9] = target: T2, Poly [ADP-ribose] polymerase tankyrase-2 (Homo sapiens) (UniProt Q9H2K2); assay: Inhibition of human N-terminal GST-tagged TNKS2 (667 to 1166 residues) expressed in baculovirus infected sf9 cells at 10 uM using histone as substrate after 1 hr by streptavidin-horseradish peroxidase-based luminescence assay; procedure, shortened: as §1
# T2 sequence (whole entry): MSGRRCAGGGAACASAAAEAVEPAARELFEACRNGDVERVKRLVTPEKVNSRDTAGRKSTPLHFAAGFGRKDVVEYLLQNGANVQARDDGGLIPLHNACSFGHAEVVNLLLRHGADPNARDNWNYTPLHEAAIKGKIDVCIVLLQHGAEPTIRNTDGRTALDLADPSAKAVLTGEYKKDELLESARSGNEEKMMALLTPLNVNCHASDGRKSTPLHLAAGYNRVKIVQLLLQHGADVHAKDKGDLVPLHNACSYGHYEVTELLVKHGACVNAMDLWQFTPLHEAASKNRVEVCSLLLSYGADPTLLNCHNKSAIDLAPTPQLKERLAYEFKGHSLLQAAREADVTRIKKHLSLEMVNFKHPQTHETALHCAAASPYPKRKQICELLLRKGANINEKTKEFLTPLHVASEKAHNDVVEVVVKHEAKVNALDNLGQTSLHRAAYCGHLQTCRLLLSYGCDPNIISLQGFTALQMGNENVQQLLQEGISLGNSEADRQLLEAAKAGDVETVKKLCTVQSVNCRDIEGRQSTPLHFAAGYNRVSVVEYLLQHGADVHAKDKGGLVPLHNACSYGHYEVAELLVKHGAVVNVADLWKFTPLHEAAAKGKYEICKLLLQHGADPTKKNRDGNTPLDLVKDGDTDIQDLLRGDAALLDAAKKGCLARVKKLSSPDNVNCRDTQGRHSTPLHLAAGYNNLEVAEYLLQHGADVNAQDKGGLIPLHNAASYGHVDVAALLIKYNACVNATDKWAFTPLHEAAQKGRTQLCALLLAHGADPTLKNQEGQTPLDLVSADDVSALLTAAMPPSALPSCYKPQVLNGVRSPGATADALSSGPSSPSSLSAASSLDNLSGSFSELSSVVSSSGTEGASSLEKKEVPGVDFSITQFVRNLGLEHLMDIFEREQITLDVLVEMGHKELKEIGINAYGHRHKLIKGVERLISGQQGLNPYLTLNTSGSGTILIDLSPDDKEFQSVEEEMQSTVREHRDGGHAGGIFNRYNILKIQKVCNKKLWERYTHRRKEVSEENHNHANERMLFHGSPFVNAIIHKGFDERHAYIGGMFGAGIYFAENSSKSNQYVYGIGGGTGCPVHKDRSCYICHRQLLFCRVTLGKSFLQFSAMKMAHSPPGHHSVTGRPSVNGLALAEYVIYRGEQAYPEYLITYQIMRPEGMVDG
# [10] = system: MEF; assay: Cytotoxicity against mouse wild type MEF cells assessed as reduction in cell viability after 4 to 7 days by cell-titer glo assay; format: cell-based
# [11] = target: T3, Poly [ADP-ribose] polymerase tankyrase-1 (Homo sapiens, UniProt O95271); assay: Inhibition of human N-terminal GST-tagged TNKS1 (1001 to 1327 residues) expressed in baculovirus infected sf9 cells using histone as substrate after 1 hr by streptavidin-horseradish peroxidase-based luminescence assay
# T3 sequence (O95271 whole entry): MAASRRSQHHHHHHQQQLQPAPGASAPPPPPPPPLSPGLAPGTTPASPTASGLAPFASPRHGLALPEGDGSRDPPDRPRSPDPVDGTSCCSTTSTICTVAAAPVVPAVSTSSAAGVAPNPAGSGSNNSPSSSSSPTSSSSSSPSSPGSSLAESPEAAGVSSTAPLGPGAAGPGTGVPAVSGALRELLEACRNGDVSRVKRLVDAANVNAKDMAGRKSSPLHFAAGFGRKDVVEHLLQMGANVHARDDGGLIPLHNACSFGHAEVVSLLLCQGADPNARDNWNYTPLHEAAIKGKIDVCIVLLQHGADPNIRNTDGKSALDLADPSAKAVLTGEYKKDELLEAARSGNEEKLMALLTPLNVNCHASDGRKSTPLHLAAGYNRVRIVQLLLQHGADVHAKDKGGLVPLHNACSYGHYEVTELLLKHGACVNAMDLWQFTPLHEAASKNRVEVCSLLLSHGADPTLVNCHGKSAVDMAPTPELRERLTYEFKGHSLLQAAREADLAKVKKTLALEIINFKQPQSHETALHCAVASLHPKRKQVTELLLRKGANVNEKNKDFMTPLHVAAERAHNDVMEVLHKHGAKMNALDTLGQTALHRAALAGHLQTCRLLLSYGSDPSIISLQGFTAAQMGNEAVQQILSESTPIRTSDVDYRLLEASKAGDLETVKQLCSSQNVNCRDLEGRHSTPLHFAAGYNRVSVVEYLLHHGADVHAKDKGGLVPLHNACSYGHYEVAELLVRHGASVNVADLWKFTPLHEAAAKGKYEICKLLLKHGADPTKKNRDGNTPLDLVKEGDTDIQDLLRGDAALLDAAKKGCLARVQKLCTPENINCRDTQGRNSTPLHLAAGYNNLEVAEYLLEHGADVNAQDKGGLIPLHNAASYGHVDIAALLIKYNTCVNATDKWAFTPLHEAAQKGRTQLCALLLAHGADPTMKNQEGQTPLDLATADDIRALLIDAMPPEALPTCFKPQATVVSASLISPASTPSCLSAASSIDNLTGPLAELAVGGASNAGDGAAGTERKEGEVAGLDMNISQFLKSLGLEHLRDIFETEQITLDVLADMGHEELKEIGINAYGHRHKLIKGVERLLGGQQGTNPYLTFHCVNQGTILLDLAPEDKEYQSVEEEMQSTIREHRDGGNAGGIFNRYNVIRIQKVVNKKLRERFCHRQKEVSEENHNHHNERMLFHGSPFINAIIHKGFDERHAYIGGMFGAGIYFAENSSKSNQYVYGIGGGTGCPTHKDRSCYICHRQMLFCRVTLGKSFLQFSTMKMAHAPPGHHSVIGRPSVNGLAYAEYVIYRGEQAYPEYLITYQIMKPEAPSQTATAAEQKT
# [12] = system: MEF; assay: Cytotoxicity against mouse PARP1 deficient MEF cells assessed as reduction in cell viability after 4 to 7 days by cell-titer glo assay; format: cell-based
# [13] = target: T4, Poly [ADP-ribose] polymerase tankyrase-2 (Homo sapiens, UniProt Q9H2K2); assay: Inhibition of human N-terminal GST-tagged TNKS2 (667 to 1166 residues) expressed in baculovirus infected sf9 cells using histone as substrate after 1 hr by streptavidin-horseradish peroxidase-based luminescence assay
# T4 sequence (Q9H2K2 whole entry): T2 sequence (whole entry)
# [14] = target: T1, Poly [ADP-ribose] polymerase 1; assay: Binding affinity to PARP1 in human OVCAR8 cells assessed as reduction in [125I]-KX1 binding by gamma counting analysis; format: cell-based
# T1 sequence (P09874 whole entry): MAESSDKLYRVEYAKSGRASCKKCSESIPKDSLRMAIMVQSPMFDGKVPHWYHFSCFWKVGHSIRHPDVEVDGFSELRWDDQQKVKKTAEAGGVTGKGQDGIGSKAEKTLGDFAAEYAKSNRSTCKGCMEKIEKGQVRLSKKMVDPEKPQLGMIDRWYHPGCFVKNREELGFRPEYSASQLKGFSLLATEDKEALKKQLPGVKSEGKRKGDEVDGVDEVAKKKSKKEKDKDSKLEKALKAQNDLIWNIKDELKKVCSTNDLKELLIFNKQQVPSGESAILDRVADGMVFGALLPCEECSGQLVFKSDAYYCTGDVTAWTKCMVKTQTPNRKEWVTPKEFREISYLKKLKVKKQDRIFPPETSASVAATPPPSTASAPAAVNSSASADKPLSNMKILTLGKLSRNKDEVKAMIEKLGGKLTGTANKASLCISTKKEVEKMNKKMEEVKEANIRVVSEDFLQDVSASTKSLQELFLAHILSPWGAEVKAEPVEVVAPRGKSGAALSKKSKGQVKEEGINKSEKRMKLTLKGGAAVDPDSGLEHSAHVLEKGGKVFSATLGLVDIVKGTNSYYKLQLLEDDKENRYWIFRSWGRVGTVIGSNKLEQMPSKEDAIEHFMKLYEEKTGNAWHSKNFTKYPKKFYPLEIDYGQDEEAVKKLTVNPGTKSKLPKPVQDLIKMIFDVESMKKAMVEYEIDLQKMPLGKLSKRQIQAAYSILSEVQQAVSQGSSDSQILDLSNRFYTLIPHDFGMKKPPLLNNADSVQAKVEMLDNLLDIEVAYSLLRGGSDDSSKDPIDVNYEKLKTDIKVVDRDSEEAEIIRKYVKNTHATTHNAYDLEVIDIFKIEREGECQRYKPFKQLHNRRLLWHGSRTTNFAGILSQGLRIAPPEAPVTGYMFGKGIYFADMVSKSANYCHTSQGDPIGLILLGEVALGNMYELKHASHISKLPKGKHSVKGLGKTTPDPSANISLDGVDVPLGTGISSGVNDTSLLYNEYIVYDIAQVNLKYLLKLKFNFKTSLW
inhibition [1],inhibition [9],IC50 [11] [µM],IC50 [13] [µM],IC50 [14] [µM],SMILES,Activity [2] [%],selectivity ratio [3],EC50 [4] [µM],viability at 10 µM [5] [%],EC50 [6] [µM],Activity [7] [%],EC50 [8] [µM],EC50 [10] [µM],EC50 [12] [µM]
Active,–,–,–,–,O=C(c1cc(Cc2n[nH]c(=O)c3ccccc23)ccc1F)N1CC2(C1)CN(C(=O)C1CC1)C2,< 50,7,59.8,80,12.1,< 50,1.5,–,–
–,Active,5.7,2.8,–,CC(C)(C)OC(=O)N1CCC2(CC1)CCN(C(=O)c1cc(Cc3n[nH]c(=O)c4ccccc34)ccc1F)CC2,–,20 to 40,19.2,–,4,–,2.7,16.9,43.4
–,Active,3,0.953,1.1,CC(C)(C)OC(=O)N1CCC2(CC1)CCN(C(=O)c1cc(Cc3n[nH]c(=O)c4ccccc34)ccc1F)C2,–,20 to 40,31.6,–,6.2,–,8.4,9.4,45.9
–,Active,1,0.576,–,CC(C)(C)OC(=O)N1CCC2(CCN(C(=O)c3cc(Cc4n[nH]c(=O)c5ccccc45)ccc3F)C2)C1 (stereo unspecified),–,20 to 40,23.4,–,7.4,–,4.2,17.2,46.4
